Results published in ChEMBL document CHEMBL4334538, “Mitochondrial Impairment by Cyanine-Based Small Molecules Induces Apoptosis in Cancer Cells” (ACS Med Chem Lett, 2020).
Calls of active or inactive are those of the source. The rule behind the calls is not given here.

Experiments:
HeLa [1] = experiment: Cytotoxicity against human HeLa cells assessed as cell killing after 24 hrs by MTT assay; assay type: functional, cell-based
HeLa [2] = experiment: Induction of cell cycle arrest in human HeLa cells assessed as accumulation of cells at G0/G1 phase at 900 nM after 24 hrs by RNase/PI-staining based flow cytometric analysis (reference value: 47.43%); assay type: functional
HeLa [3] = experiment: Increase in Bax expression in human HeLa cells assessed as fold change in fluorescent intensity at 900 nM after 24 hrs by Alexa fluor 488/DAPI-staining based confocal microscopic analysis relative to untreated control; assay type: functional
Outline: (§1)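 Immunofluorescence: HeLa cells treated 24 h, probed with Bcl-2, Bcl-xl or Bax primary antibodies and Alexa Fluor 488 secondary, nuclei counterstained with DAPI; confocal green intensity quantified relative to control.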

HeLa [4] = experiment: Induction of apoptosis in human HeLa cells assessed as early apoptotic cells at 900 nM after 24 hrs by APC-AnnexinV/7-AAD staining based flow cytometric analysis (reference value: 0.2%); assay type: functional
Outline: (§2)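 After 24 h treatment, HeLa cells stained with APC-Annexin V (phosphatidylserine) and 7-AAD (nuclear DNA of necrotic cells), then sorted by flow cytometry into viable, early, late apoptotic and necrotic populations.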

HeLa [5] = experiment: Induction of cell cycle arrest in human HeLa cells assessed as apoptotic cells at 900 nM after 24 hrs by RNase/PI-staining based flow cytometric analysis (reference value: 1.25%); assay type: functional
[6] = Cytotoxicity against HEK293 cells assessed as cell viability at 5 uM after 24 hrs by MTT assay relative to control; assay type: cell-based; settings: human, read-out: Activity
HeLa [7] = experiment: Induction of cell cycle arrest in human HeLa cells assessed as accumulation of cells at S phase at 900 nM after 24 hrs by RNase/PI-staining based flow cytometric analysis (reference value: 13.83%); assay type: functional
HeLa [8] = experiment: Induction of cell cycle arrest in human HeLa cells assessed as accumulation of cells at G2/M phase at 900 nM after 24 hrs by RNase/PI-staining based flow cytometric analysis (reference value: 33.91%); assay type: functional
HeLa [9] = experiment: Up regulation of Bax expression in human HeLa cells at 900 nM after 24 hrs by Western blot analysis relative to control; assay type: functional
Outline: (§3)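 Western blot of HeLa cellular proteins after 24 h compound treatment; Bcl-2, Bcl-xl and Bax bands quantified relative to control.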

HeLa [10] = experiment: Induction of apoptosis in human HeLa cells assessed as late apoptotic cells at 900 nM after 24 hrs by APC-AnnexinV/7-AAD staining based flow cytometric analysis (reference value: 2.3%); assay type: functional; outline: as §2
HeLa [11] = experiment: Decrease in Bcl-2 expression in human HeLa cells assessed as fold change in fluorescent intensity at 900 nM after 24 hrs by Alexa fluor 488/DAPI-staining based confocal microscopic analysis relative to untreated control; assay type: functional; outline: as §1
HeLa [12] = experiment: Induction of morphological changes in mitochondria of human HeLa cells assessed as mitochondrial fragmentation at 500 nM after 3 hrs by mito-tracker green dye based laser confocal microscopic analysis
Outline: (§4)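 Mitochondrial morphology: HeLa cells given 500 nM compound for 3 h, mitochondria visualized by confocal imaging (controls stained with MitoTracker Green); fragmentation scored and average mitochondrial area quantified against control.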

HeLa [13] = experiment: Induction of apoptosis in human HeLa cells assessed as necrotic cells at 900 nM after 24 hrs by APC-AnnexinV/7-AAD staining based flow cytometric analysis (reference value: 1.1%); assay type: functional; outline: as §2
HeLa [14] = experiment: Induction of morphological changes in mitochondria of human HeLa cells assessed as reduction in mitochondrial area at 500 nM after 3 hrs by laser confocal microscopic analysis relative to untreated control; outline: as §4
[15] = Drug uptake in mitochondria of human HeLa cells at 150 nM incubated for 20 mins by mito-tracker green dye based laser confocal microscopic analysis; assay type: ADME; settings: 0.15 µM
Outline: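 HeLa cells exposed to compound at 150 nM for 20 min, mitochondria then stained with MitoTracker Green; colocalization by confocal laser scanning microscopy with intensity scatter plots and z-stack maximum projections.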

HeLa [16] = experiment: Decrease in Bcl-2 expression in human HeLa cells at 900 nM after 24 hrs by Western blot analysis relative to control; assay type: functional; outline: as §3
HeLa [17] = experiment: Induction of ROS generation in human HeLa cells assessed as fold change in fluorescent intensity at 500 to 800 nM after 24 hrs by H2DCF-DA staining-based fluorescence microscopic analysis relative to untreated control; assay type: functional
Outline: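 ROS read-out: HeLa cells treated with compound, then incubated with H2DCFDA; green fluorescence imaged by fluorescence/confocal microscopy and intensity quantified versus control.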

HeLa [18] = experiment: Induction of apoptosis in human HeLa cells assessed as viable cells at 900 nM after 24 hrs by APC-AnnexinV/7-AAD staining based flow cytometric analysis (reference value: 96.4%); assay type: functional; settings: read-out: Activity; outline: as §2
HeLa [19] = experiment: Induction of apoptosis in human HeLa cells assessed as reduction in caspase-9 expression at 900 nM after 24 hrs by Western blot analysis relative to control; assay type: functional
Outline: (§5)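 HeLa cells incubated 24 h with compound; whole-cell proteins run on gel electrophoresis and blotted for pro-caspase-3 and pro-caspase-9.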

HeLa [20] = experiment: Induction of apoptosis in human HeLa cells assessed as reduction in caspase-3 expression at 900 nM after 24 hrs by Western blot analysis relative to control; assay type: functional; outline: as §5
HeLa [21] = experiment: Induction of mitochondrial damage in human HeLa cells assessed as opening of MPTP by measuring fold increase in fluorescence intensity at 800 nM after 24 hrs by Calcein AM/CoCl2 based confocal microscopic analysis relative to control; settings: Mitochondria
Outline: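 HeLa cells treated 24 h, then loaded with Calcein AM plus CoCl2; live cells imaged by confocal microscopy and green fluorescence intensity quantified against untreated control.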

HeLa [22] = experiment: Decrease in Bcl-xl expression in human HeLa cells assessed as fold change in fluorescent intensity at 900 nM after 24 hrs by Alexa fluor 488/DAPI-staining based confocal microscopic analysis relative to untreated control; assay type: functional; outline: as §1
HeLa [23] = experiment: Decrease in Bcl-xl expression in human HeLa cells at 900 nM after 24 hrs by Western blot analysis relative to control; assay type: functional; outline: as §3
HEK293 = experiment: Cytotoxicity against HEK293 cells assessed as reduction in cell viability after 24 hrs by MTT assay; assay type: cell-based; settings: Homo sapiens, HEK293, 24 h
HeLa [24] = experiment: Cytotoxicity against human HeLa cells assessed as reduction in cell viability after 24 hrs by MTT assay
HeLa [25] = experiment: Cytotoxicity against human HeLa cells assessed as cell viability at 10 uM after 24 hrs by MTT assay relative to control; assay type: functional; settings: read-out: Activity
HeLa [26] = experiment: Cytotoxicity against human HeLa cells assessed as cell death at 10 uM after 24 hrs by MTT assay; assay type: functional, cell-based

COc1cc(-c2ccc3c(c2)OCO3)[nH]c1/C=C/C1=[N+](C)c2ccccc2C1(C)C
IC50 (HeLa [1]): 0.92 to 4.47 µM
inhibition (HeLa [1]): Dose-dependent effect

COc1cc(-c2cc3ccccc3[nH]2)[nH]c1/C=C/C1=[N+](C)c2ccccc2C1(C)C.[I-]
Activity (HeLa [2]): 67.96%
fold change (FC) (HeLa [3]): 2.1
Activity (HeLa [4]): 0%
Activity (HeLa [5]): 4.68%
viability at 24 h, 5 µM [6]: 24%
Activity (HeLa [7]): 6.42%
IC50 (HeLa [1]): 0.97 µM
inhibition (HeLa [1]): Dose-dependent effect
Activity (HeLa [8]): 16.79%
fold change (FC) (HeLa [9]): 3.6
Activity (HeLa [10]): 99.5%
fold change (FC) (HeLa [11]): 8.5
Activity (HeLa [12]): Active
Activity (HeLa [13]): 0.4%
fold change (FC) (HeLa [14]): 3.4
Drug uptake [15]: Active
fold change (FC) (HeLa [16]): 6.4
fold change (FC) (HeLa [17]): 16.1
viability at 0.9 µM (HeLa [18]): 0.1%
fold change (FC) (HeLa [19]): 1.9
fold change (FC) (HeLa [20]): 3.5
fold change (FC) (HeLa [21]): 3.6
fold change (FC) (HeLa [22]): 10.1
fold change (FC) (HeLa [23]): 4
IC50 (HEK293): 2.56 µM

COc1cc(-c2ccc[nH]2)[nH]c1/C=C/C1=[N+](C)c2ccccc2C1(C)C
IC50 (HeLa [1]): 0.92 to 4.47 µM
inhibition (HeLa [1]): Dose-dependent effect

COc1ccc2[nH]c(-c3cc(OC)c(/C=C/C4=[N+](C)c5ccccc5C4(C)C)[nH]3)cc2c1.[I-]
Activity (HeLa [2]): 63.94%
fold change (FC) (HeLa [3]): 2.4
Activity (HeLa [4]): 0%
Activity (HeLa [5]): 3.47%
viability at 24 h, 5 µM [6]: 25%
Activity (HeLa [7]): 13.52%
IC50 (HeLa [1]): 0.92 µM
inhibition (HeLa [1]): Dose-dependent effect
Activity (HeLa [8]): 15%
fold change (FC) (HeLa [9]): 4.1
Activity (HeLa [10]): 98.7%
fold change (FC) (HeLa [11]): 5.7
Activity (HeLa [12]): Active
Activity (HeLa [13]): 1%
fold change (FC) (HeLa [14]): 2.6
Drug uptake [15]: Active
fold change (FC) (HeLa [16]): 9.3
fold change (FC) (HeLa [17]): 22.4
viability at 0.9 µM (HeLa [18]): 0.3%
fold change (FC) (HeLa [19]): 2
fold change (FC) (HeLa [20]): 3.7
fold change (FC) (HeLa [21]): 3.9
fold change (FC) (HeLa [22]): 8.4
fold change (FC) (HeLa [23]): 5.6
IC50 (HEK293): 2.61 µM

COc1cc(-c2ccco2)[nH]c1/C=C/C1=[N+](C)c2ccccc2C1(C)C
IC50 (HeLa [1]): 0.92 to 4.47 µM
inhibition (HeLa [1]): Dose-dependent effect

COc1cc(-c2ccc3ccccc3c2)[nH]c1/C=C/C1=[N+](C)c2ccccc2C1(C)C
IC50 (HeLa [1]): 0.92 to 4.47 µM
inhibition (HeLa [1]): Dose-dependent effect

COc1cc(-c2cccs2)[nH]c1/C=C/C1=[N+](C)c2ccccc2C1(C)C
IC50 (HeLa [1]): 0.92 to 4.47 µM
inhibition (HeLa [1]): Dose-dependent effect

COc1cc(-c2cc3ccccc3o2)[nH]c1/C=C/C1=[N+](C)c2ccccc2C1(C)C
IC50 (HeLa [1]): 0.92 to 4.47 µM
inhibition (HeLa [1]): Dose-dependent effect

COc1cc(-c2cccc(OC)c2OC)[nH]c1/C=C/C1=[N+](C)c2ccccc2C1(C)C
IC50 (HeLa [1]): 0.92 to 4.47 µM
inhibition (HeLa [1]): Dose-dependent effect

COc1ccc(-c2cc(OC)c(/C=C/C3=[N+](C)c4ccccc4C3(C)C)[nH]2)cc1OC
IC50 (HeLa [1]): 0.92 to 4.47 µM
inhibition (HeLa [1]): Dose-dependent effect

COc1cc(-c2ccccc2)[nH]c1/C=C/C1=[N+](C)c2ccccc2C1(C)C
IC50 (HeLa [1]): 0.92 to 4.47 µM
inhibition (HeLa [1]): Dose-dependent effect

COc1ccc(OC)c(-c2cc(OC)c(/C=C/C3=[N+](C)c4ccccc4C3(C)C)[nH]2)c1
IC50 (HeLa [1]): 0.92 to 4.47 µM
inhibition (HeLa [1]): Dose-dependent effect

COc1cc(-c2c(OC)cccc2OC)[nH]c1/C=C/C1=[N+](C)c2ccccc2C1(C)C
IC50 (HeLa [1]): 0.92 to 4.47 µM
inhibition (HeLa [1]): Dose-dependent effect

COc1cccc2c1C(=O)c1c(O)c3c(c(O)c1C2=O)C[C@@](O)(C(=O)CO)C[C@@H]3O[C@H]1C[C@H](N)[C@H](O)[C@H](C)O1 [DOXORUBICIN]
IC50 (HeLa [24]): 2 µM

COc1cc(-c2cc3ccccc3s2)[nH]c1/C=C/C1=[N+](C)c2ccccc2C1(C)C
IC50 (HeLa [1]): 0.92 to 4.47 µM
inhibition (HeLa [1]): Dose-dependent effect

CC(=O)O[C@H]1C(=O)[C@@]2(C)[C@H]([C@H](OC(=O)c3ccccc3)[C@]3(O)C[C@H](OC(=O)[C@H](O)[C@@H](NC(=O)c4ccccc4)c4ccccc4)C(C)=C1C3(C)C)[C@]1(OC(C)=O)CO[C@@H]1C[C@@H]2O [PACLITAXEL]
viability at 10 µM (HeLa [25]): 68.7%

COc1cc(OC)cc(-c2cc(OC)c(/C=C/C3=[N+](C)c4ccccc4C3(C)C)[nH]2)c1
IC50 (HeLa [1]): 0.92 to 4.47 µM
inhibition (HeLa [1]): Dose-dependent effect

COc1ccc(-c2cc(OC)c(/C=C/C3=[N+](C)c4ccccc4C3(C)C)[nH]2)c(OC)c1
IC50 (HeLa [1]): 0.92 to 4.47 µM
inhibition (HeLa [1]): Dose-dependent effect

CCc1c2c(nc3ccc(O)cc13)-c1cc3c(c(=O)n1C2)COC(=O)[C@]3(O)CC
Activity (HeLa [26]): inactive

COC1=CC(c2cc3ccccc3[nH]2)=N/C1=C\c1[nH]c(C)cc1C [OBATOCLAX]
viability at 10 µM (HeLa [25]): 70.3%
